Test results from ChEMBL document CHEMBL5325511, “Discovery of N-(4-(Aminomethyl)phenyl)-5-methylpyrimidin-2-amine Derivatives as Potent and Selective JAK2 Inhibitors” (ACS Med Chem Lett, 2023).

Key:
[1] = molecular target: Tyrosine-protein kinase JAK2 (Mus musculus, UniProt Q62120, V617F); test: Inhibition of JAK2 V617F mutant in mouse BaF3 cells; format: cell-based
Summary of the method: (§1)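 Cell proliferation assay. IC50 is the concentration that inhibits proliferation by 50%, taken from dose–response curves. Mean ± SEM of at least three independent experiments.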

[2] = Metabolic stability in human liver microsomes assessed as half life; format: ADME, Microsome
[3] = molecular target: T1, Receptor-type tyrosine-protein kinase FLT3 (Homo sapiens, UniProt P36888); test: Inhibition of FLT3 in human MOLM-13 cells; format: cell-based; summary of the method: as §1
T1 sequence (P36888 whole entry): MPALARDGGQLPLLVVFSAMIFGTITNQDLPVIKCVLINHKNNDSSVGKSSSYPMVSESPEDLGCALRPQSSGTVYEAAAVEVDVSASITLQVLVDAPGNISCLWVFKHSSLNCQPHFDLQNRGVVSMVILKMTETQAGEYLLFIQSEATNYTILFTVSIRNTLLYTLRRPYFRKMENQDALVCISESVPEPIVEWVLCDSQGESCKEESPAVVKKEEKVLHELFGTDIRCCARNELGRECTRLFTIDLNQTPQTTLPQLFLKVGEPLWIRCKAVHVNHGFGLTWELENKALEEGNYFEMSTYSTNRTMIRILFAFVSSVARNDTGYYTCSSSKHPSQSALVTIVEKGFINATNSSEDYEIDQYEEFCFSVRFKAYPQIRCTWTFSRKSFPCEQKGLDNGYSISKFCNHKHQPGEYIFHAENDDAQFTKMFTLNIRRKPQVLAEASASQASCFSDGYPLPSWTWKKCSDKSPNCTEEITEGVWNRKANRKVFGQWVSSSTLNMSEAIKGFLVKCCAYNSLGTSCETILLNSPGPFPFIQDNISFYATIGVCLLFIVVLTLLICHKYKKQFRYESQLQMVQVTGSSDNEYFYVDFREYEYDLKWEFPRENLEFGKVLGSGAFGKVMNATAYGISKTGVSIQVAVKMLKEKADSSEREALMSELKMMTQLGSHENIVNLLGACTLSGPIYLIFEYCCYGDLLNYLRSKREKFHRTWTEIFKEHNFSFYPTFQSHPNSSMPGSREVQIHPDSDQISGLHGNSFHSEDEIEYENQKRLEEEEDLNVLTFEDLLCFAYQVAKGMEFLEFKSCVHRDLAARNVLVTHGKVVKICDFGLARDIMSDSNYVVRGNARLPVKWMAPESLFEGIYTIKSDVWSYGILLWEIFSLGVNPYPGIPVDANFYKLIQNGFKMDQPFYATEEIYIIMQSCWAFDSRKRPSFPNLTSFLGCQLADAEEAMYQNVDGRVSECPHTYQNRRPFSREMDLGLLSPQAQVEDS

[4] = molecular target: T2, Tyrosine-protein kinase JAK2 (Homo sapiens, UniProt O60674); test: Inhibition of human JAK2 JH1 expressed in baculovirus infected Sf9 cells assessed as residual activity at 100 nM relative to control
T2 sequence (O60674 whole entry): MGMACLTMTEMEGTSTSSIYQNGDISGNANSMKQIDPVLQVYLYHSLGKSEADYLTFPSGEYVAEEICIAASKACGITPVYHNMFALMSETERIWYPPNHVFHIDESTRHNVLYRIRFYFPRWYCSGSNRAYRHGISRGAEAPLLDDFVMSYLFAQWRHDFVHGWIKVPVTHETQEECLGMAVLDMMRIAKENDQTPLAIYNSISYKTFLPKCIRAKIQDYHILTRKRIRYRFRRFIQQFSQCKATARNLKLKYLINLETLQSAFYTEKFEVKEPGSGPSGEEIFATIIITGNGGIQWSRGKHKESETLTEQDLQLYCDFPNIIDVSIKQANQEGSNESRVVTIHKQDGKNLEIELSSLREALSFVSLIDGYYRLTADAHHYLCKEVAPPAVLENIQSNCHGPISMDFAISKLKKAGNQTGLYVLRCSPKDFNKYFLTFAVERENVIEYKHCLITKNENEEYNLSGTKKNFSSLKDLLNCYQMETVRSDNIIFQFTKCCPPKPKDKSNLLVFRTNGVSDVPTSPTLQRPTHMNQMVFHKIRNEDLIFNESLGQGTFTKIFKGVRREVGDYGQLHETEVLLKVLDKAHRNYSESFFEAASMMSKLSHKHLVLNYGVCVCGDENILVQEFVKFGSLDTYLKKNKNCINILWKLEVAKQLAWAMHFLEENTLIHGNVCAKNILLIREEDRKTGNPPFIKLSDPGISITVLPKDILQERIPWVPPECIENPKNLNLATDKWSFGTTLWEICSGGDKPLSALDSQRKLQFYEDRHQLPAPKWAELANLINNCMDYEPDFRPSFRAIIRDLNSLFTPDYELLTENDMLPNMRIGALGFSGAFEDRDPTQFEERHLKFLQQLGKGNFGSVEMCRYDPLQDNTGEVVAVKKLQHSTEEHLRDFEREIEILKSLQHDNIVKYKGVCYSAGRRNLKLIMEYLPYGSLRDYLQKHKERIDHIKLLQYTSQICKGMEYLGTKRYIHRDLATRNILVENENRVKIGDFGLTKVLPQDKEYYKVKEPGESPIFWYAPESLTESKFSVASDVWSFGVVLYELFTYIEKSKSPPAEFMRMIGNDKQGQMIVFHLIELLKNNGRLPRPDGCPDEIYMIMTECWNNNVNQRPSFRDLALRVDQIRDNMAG

[5] = molecular target: Tyrosine-protein kinase JAK2 (Homo sapiens, UniProt O60674, V617F); test: Inhibition of JAK2 V617F mutant in human SET2 cells; format: cell-based; summary of the method: as §1
Chain of Tyrosine-protein kinase JAK2 (Homo sapiens, UniProt O60674, V617F) (O60674 whole entry V617F): as the sequence (O60674 whole entry) above, with V617F counted along it

[6] = AUC(0 to t) in Sprague-Dawley rat at 5 mg/kg, po measured upto 24 hrs by LC-MS/MS analysis; format: ADME, organism-based; parameters: time < 24 hrs, dose 5 mg/kg, route po; settings: in vivo
Summary of the method: (§2)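 Sprague–Dawley rats, n = 5, dosed at 5 mg/kg as a solution in 2% ethanol and 1% Tween 80, pH 5.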

[7] = Cmax in Sprague-Dawley rat at 5 mg/kg, po measured upto 24 hrs by LC-MS/MS analysis; format: ADME, organism-based; parameters: dose 5 mg/kg, time < 24 hrs, route po; settings: Sprague-Dawley, in vivo, read-out: Cmax; summary of the method: as §2
[8] = Tmax in Sprague-Dawley rat at 5 mg/kg, po measured upto 24 hrs by LC-MS/MS analysis; format: ADME, organism-based; settings: Sprague-Dawley, in vivo, read-out: Tmax
Summary of the method: (§3)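 Sprague–Dawley rats, n = 5 per group, dosed at 5 mg/kg as a solution in 2% ethanol and 1% Tween 80, pH 5.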

[9] = Half life in Sprague-Dawley rat at 5 mg/kg, po measured upto 24 hrs by LC-MS/MS analysis; format: ADME, organism-based; settings: Sprague-Dawley, in vivo; summary of the method: as §2
[10] = molecular target: T3, Tyrosine-protein kinase JAK3 (Homo sapiens, UniProt P52333); test: Inhibition of JAK3 (unknown origin) in presence of Mg/ATP mixture by [gamma p33]-ATP based radiometric assay
T3 sequence (P52333 whole entry): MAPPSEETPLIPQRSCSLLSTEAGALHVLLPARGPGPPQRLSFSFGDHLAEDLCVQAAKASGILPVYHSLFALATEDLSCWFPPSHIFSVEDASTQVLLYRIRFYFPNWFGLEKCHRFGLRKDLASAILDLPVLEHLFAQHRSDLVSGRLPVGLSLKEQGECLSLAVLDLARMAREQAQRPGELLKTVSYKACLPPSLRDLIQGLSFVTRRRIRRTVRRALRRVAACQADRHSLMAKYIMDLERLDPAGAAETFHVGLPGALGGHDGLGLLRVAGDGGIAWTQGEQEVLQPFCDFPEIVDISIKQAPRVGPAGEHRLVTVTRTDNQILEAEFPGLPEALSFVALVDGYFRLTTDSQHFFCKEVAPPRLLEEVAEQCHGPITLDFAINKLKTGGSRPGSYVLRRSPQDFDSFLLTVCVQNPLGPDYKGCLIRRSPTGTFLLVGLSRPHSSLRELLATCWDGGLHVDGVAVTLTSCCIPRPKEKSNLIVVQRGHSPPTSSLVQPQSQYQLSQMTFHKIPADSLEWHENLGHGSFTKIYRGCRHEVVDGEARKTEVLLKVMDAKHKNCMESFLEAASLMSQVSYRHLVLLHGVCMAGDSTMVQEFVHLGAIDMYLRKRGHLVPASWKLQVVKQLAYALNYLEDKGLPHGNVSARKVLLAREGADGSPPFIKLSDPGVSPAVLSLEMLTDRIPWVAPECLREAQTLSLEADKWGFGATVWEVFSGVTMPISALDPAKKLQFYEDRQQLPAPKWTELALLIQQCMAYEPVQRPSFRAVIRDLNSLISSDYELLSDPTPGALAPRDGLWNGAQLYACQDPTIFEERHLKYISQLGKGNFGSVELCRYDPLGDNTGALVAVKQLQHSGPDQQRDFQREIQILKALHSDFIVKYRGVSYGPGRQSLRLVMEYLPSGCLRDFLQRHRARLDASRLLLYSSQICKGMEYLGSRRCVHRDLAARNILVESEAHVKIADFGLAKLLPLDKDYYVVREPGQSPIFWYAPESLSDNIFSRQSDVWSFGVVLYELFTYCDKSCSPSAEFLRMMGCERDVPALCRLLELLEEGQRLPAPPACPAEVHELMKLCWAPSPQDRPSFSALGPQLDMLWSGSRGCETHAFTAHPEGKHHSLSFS

[11] = molecular target: Non-receptor tyrosine-protein kinase TYK2 (Homo sapiens, UniProt P29597); test: Inhibition of TYK2 (unknown origin) in presence of Mg/ATP mixture by [gamma p33]-ATP based radiometric assay
Chain of Non-receptor tyrosine-protein kinase TYK2 (P29597 whole entry): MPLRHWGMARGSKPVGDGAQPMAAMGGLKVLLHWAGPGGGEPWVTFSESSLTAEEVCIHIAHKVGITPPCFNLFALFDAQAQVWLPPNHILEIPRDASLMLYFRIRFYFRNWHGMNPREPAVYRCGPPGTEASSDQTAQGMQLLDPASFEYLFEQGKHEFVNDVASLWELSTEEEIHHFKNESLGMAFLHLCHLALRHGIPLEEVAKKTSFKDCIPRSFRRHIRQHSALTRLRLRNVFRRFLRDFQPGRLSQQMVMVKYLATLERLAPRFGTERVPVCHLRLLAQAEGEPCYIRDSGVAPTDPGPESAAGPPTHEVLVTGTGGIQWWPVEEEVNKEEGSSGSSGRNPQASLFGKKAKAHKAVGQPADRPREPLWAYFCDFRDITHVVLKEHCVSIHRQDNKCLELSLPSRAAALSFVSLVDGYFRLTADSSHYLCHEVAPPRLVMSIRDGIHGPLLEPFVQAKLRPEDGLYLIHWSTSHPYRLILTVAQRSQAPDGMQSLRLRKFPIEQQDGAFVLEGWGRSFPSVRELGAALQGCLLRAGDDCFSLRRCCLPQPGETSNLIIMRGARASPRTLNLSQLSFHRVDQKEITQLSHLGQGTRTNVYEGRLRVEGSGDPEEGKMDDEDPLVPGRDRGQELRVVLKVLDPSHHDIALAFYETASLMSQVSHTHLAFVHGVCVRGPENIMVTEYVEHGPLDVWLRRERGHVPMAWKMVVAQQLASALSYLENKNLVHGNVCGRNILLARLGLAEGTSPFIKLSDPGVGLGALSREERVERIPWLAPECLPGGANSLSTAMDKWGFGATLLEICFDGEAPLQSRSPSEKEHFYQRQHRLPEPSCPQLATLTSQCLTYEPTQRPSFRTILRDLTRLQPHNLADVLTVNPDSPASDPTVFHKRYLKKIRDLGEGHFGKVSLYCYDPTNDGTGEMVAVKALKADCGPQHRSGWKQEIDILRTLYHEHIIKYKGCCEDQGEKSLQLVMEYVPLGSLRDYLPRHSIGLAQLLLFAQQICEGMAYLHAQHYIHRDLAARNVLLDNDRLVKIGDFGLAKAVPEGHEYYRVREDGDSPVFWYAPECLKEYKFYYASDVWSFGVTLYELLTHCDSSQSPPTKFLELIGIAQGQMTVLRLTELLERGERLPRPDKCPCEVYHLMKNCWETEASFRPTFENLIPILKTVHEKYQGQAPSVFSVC

[12] = Clearance in Sprague-Dawley rat at 5 mg/kg, po measured upto 24 hrs by LC-MS/MS analysis; format: ADME, organism-based; settings: in vivo; summary of the method: as §2
[13] = Selectivity ratio of IC50 for TYK2 (unknown origin) to IC50 for JAK2 (unknown origin)
[14] = Selectivity ratio of IC50 for JAK3 (unknown origin) to IC50 for JAK2 (unknown origin)
[15] = molecular target: Tyrosine-protein kinase JAK1 (Homo sapiens, UniProt P23458); test: Inhibition of JAK1 (unknown origin) in presence of Mg/ATP mixture by [gamma p33]-ATP based radiometric assay
Chain of Tyrosine-protein kinase JAK1 (P23458 whole entry): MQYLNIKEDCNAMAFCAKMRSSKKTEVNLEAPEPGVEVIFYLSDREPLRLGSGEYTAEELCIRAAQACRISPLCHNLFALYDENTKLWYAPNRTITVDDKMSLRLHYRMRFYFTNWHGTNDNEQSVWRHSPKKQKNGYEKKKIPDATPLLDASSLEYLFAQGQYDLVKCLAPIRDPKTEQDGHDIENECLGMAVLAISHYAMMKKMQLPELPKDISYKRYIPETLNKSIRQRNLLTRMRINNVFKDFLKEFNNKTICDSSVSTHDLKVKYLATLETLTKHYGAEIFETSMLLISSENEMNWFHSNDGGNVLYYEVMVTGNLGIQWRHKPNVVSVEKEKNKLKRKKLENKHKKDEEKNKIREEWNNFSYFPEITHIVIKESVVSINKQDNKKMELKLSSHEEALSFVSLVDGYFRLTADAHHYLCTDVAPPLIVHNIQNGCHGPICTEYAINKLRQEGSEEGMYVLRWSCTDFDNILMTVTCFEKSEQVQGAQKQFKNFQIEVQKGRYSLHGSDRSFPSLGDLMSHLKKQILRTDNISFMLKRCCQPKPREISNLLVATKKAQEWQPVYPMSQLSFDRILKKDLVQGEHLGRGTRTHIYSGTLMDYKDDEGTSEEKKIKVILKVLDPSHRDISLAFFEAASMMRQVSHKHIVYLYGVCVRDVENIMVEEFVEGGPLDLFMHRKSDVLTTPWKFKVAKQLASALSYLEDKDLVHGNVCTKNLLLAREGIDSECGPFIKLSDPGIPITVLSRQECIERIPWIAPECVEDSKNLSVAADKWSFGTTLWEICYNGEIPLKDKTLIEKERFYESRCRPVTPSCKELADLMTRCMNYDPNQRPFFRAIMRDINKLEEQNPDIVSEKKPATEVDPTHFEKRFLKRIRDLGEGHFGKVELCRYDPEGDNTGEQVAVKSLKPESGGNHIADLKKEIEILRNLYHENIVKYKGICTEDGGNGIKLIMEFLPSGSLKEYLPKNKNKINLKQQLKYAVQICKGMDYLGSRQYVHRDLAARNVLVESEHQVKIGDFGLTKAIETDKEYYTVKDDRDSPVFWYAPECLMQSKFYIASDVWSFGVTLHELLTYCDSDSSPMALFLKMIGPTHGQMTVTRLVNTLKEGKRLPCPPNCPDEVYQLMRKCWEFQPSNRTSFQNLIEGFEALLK
Summary of the method: (§4)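 IC50 values determined by Eurofins Discovery.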

[16] = molecular target: T2, Tyrosine-protein kinase JAK2; test: Inhibition of JAK2 (unknown origin) in presence of Mg/ATP mixture by [gamma p33]-ATP based radiometric assay; summary of the method: as §4
[17] = Oral bioavailability in Sprague-Dawley rat at 5 mg/kg measured upto 24 hrs by LC-MS/MS analysis; format: ADME, organism-based; settings: in vivo; summary of the method: as §3
[18] = molecular target: T1, Receptor-type tyrosine-protein kinase FLT3; test: Inhibition of FLT3 (unknown origin) in presence of Mg/ATP mixture by [gamma p33]-ATP based radiometric assay; summary of the method: as §4
[19] = Selectivity ratio of IC50 for FLT3 (unknown origin) to IC50 for JAK2 (unknown origin)

Chain of Tyrosine-protein kinase JAK2 (Mus musculus, UniProt Q62120, V617F) (Q62120 as listed by the source V617F): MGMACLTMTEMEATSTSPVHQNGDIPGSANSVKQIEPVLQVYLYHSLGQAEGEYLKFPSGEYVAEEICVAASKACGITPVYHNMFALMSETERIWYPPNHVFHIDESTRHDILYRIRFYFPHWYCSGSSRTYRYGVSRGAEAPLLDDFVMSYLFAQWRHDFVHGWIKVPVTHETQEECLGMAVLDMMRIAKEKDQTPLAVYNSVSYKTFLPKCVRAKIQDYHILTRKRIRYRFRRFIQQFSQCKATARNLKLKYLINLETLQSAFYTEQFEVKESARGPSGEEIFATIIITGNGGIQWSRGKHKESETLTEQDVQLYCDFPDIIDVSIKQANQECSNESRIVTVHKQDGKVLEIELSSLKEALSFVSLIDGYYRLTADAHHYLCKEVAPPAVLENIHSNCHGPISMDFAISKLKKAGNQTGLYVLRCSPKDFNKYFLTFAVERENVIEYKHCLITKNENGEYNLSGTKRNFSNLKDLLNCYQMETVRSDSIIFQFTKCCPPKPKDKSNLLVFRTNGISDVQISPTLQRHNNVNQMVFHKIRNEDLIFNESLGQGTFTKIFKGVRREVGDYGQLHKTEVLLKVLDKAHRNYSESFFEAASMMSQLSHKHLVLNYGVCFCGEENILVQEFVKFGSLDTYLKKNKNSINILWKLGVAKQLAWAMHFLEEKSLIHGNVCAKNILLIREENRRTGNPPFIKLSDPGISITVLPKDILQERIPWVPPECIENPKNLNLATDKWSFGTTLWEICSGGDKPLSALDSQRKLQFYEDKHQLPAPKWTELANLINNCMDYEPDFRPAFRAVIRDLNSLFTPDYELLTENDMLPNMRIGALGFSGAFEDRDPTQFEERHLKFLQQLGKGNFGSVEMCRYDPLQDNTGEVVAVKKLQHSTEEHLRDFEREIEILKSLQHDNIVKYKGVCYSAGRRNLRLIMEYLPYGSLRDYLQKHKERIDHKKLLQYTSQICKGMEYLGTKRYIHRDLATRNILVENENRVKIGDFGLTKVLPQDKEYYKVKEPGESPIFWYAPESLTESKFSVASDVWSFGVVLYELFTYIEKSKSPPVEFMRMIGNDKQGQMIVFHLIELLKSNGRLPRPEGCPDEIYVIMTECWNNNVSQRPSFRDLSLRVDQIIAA

Compound	IC50 [1] [nM]	half-life [2] [h]	IC50 [3] [nM]	Activity [4] [%]	IC50 [5] [nM]	AUCt [6] [ng·h/mL]	Cmax [7] [ng/mL]	Tmax [8] [h]	half-life [9] [h]	IC50 [10] [nM]	IC50 [11] [nM]	CL [12] [mL/min/kg]	Ratio IC50 [13]	Ratio IC50 [14]	IC50 [15] [nM]	IC50 [16] [nM]	bioavailability [17] [%]	IC50 [18] [nM]	Ratio IC50 [19]
Cc1cnc(Nc2ccc(CCNC(=O)/C=C/CN(C)C)cc2)nc1-c1cnn(C(C)C)c1	1140	0.902	> 10000	64	2190	–	–	–	–	–	–	–	–	–	–	–	–	–	–
CCS(=O)(=O)NCc1ccc(Nc2ncc(C)c(-c3cnn(C(C)C)c3)n2)cc1	69.2	> 2	1510	0	212	1556.8	77.8	1	6.3	287	192	340	32	47.8	142	6	35.7	412	68.7
Cc1cnc(Nc2ccc(CCNC(=O)CCCl)cc2)nc1-c1cnn(C(C)C)c1	2200	0.672	> 10000	67	5620	–	–	–	–	–	–	–	–	–	–	–	–	–	–
Cc1cnc(Nc2ccc(CNC(=O)CCl)cc2)nc1-c1cnn(C(C)C)c1	98.1	0.72	961	6	150	–	–	–	–	166	33	–	10	55.3	73	3	–	206	68.7
Cc1cnc(Nc2ccc(CNC(=O)/C=C/CN(C)C)cc2)nc1-c1cnn(C(C)C)c1	265	1.09	826	35	880	–	–	–	–	–	–	–	–	–	–	–	–	–	–
C=CC(=O)NCc1ccc(Nc2ncc(C)c(-c3cnn(C(C)C)c3)n2)cc1	129	1.79	1760	13	245	–	–	–	–	208	77	–	9.6	41.6	106	8	–	320	40
Cc1cnc(Nc2ccc(CCNC(=O)/C=C/C(=O)c3ccccc3)cc2)nc1-c1cnn(C(C)C)c1	178	0.57	882	34	279	–	–	–	–	–	–	–	–	–	–	–	–	–	–
C=CS(=O)(=O)NCCc1ccc(Nc2ncc(C)c(-c3cnn(C(C)C)c3)n2)cc1	169	1.48	1800	30	761	–	–	–	–	–	–	–	–	–	–	–	–	–	–
Cc1cnc(Nc2ccc(CNC(=O)C3CC3)cc2)nc1-c1cnn(C(C)C)c1	72	> 2	1280	9	205	–	–	–	–	156	62	–	15.5	39	87	4	–	311	77.7

Results, then the compound that gave them:

IC50 [1] [nM]	half-life [2] [h]	IC50 [3] [nM]	Activity [4] [%]	IC50 [5] [nM]	AUCt [6] [ng·h/mL]	Cmax [7] [ng/mL]	Tmax [8] [h]	half-life [9] [h]	IC50 [10] [nM]	IC50 [11] [nM]	CL [12] [mL/min/kg]	Ratio IC50 [13]	Ratio IC50 [14]	IC50 [15] [nM]	IC50 [16] [nM]	bioavailability [17] [%]	IC50 [18] [nM]	Ratio IC50 [19]	Compound
101	> 2	885	10	108	–	–	–	–	–	–	–	–	–	–	–	–	–	–	CCCS(=O)(=O)NCc1ccc(Nc2ncc(C)c(-c3cnn(C(C)C)c3)n2)cc1
87.5	0.913	756	5	563	–	–	–	–	54	43	–	6.1	7.7	43	7	–	108	15.4	Cc1cnc(Nc2ccc(CNC(=O)/C=C/C(=O)c3ccccc3)cc2)nc1-c1cnn(C(C)C)c1
3310	1	> 10000	77	5230	–	–	–	–	–	–	–	–	–	–	–	–	–	–	Cc1cnc(Nc2ccc(CCNC(=O)CCCN(C)C)cc2)nc1-c1cnn(C(C)C)c1
870	1.27	5840	55	1960	–	–	–	–	–	–	–	–	–	–	–	–	–	–	Cc1cnc(Nc2ccc(CNC(=O)CCCN(C)C)cc2)nc1-c1cnn(C(C)C)c1
385	0.742	5560	45	985	–	–	–	–	–	–	–	–	–	–	–	–	–	–	Cc1cnc(Nc2ccc(CNC(=O)CCCl)cc2)nc1-c1cnn(C(C)C)c1
372	0.493	1680	48	1550	–	–	–	–	–	–	–	–	–	–	–	–	–	–	Cc1cnc(Nc2ccc(CCNC(=O)CCl)cc2)nc1-c1cnn(C(C)C)c1
182	1.64	1670	15	421	–	–	–	–	–	–	–	–	–	–	–	–	–	–	CCCCS(=O)(=O)NCc1ccc(Nc2ncc(C)c(-c3cnn(C(C)C)c3)n2)cc1
